Reference: ChEMBL document CHEMBL1212900, “Falcipain inhibitors: optimization studies of the 2-pyrimidinecarbonitrile lead series” (J Med Chem, 2010)

Columns and labels:
Plasmodium falciparum = assay: Antiplasmodial activity against Plasmodium falciparum W2 after 48 hrs; type: functional, organism-based; settings: W2, 48 h
Summary of the method: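 W2 P. falciparum grown in human erythrocytes, 2% hematocrit, RPMI with 10% human serum or 0.5% AlbuMAX II; sorbitol-synchronized. Serial dilutions from DMSO stocks added at ring stage for 48 h, medium and drug renewed at 24 h. Cells fixed in 1% formaldehyde, stained with YOYO-1, parasitemia counted by flow cytometry; IC50 from percent parasitemia versus untreated controls.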

[1] = Inhibition of Plasmodium falciparum falcipain-2 expressed in Escherichia coli
Summary of the method: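 Recombinant E. coli-expressed, refolded enzyme at 0.25 nM in 100 mM sodium acetate pH 5.5, 500 μM CHAPS, 10 mM DTT, DMSO ≤1%. Substrate H-D-Val-Leu-Arg-AFC at 30 μM final. Inhibitor dilutions mixed with substrate, enzyme added last; fluorescence followed 1 h at room temperature. IC50 from percent activity versus concentration.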

[2] = Inhibition of Plasmodium falciparum falcipain-3 expressed in Escherichia coli
Summary of the method: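 Refolded recombinant enzyme from E. coli, 2 nM, in 100 mM sodium acetate pH 5.5 with 500 μM CHAPS and 10 mM DTT, DMSO up to 1%. H-D-Val-Leu-Arg-AFC at 150 μM final. Reaction started by enzyme addition; fluorescence monitored 1 h at room temperature. IC50 derived from percent activity plotted against inhibitor concentration.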

`CC(C)CN(NC(=O)c1cc2cc(CN3CCN(C)CC3)ccc2o1)c1nc(C#N)ncc1Br` gave an IC50 (Plasmodium falciparum) of 30 nM, an IC50 [1] of under 0.5 nM and an IC50 [2] of 29 nM.

Compound `CC(C)CN(NC(=O)c1cc2cc(OCCN3CCNCC3)ccc2o1)c1nc(C#N)ncc1Cl` has an IC50 (Plasmodium falciparum) of 76 nM, an IC50 [1] of 1 nM and an IC50 [2] of 107 nM.

With `CC(C)CN(NC(=O)c1ccc(-c2cccc(CN3CCN(C)CC3)c2)nc1)c1nc(C#N)ncc1Br` the IC50 (Plasmodium falciparum) was 22 nM, the IC50 [1] was 0.2 nM and the IC50 [2] was 38 nM.

`CC(C)CN(NC(=O)c1ccc(-c2ccc(CN3CCN(C)CC3)cc2)nc1)c1nc(C#N)ncc1Br` showed an IC50 (Plasmodium falciparum) of 16 nM, an IC50 [1] of under 0.5 nM and an IC50 [2] of 26 nM.

With `CC(C)CN(NC(=O)c1cncc(-c2ccc(CN3CCN(C)CC3)cc2)c1)c1nc(C#N)ncc1Br` the IC50 (Plasmodium falciparum) was 1 nM, the IC50 [1] was under 0.5 nM and the IC50 [2] was under 3 nM.

`CC(C)CN(NC(=O)c1cncc(-c2cccc(CN3CCN(C)CC3)c2)c1)c1nc(C#N)ncc1Br` gave an IC50 (Plasmodium falciparum) of 2 nM, an IC50 [1] of under 0.5 nM and an IC50 [2] of 4 nM.

Compound `CC(C)CN(NC(=O)c1ccc(-c2ccc(CN3CCN(C)CC3)cc2)o1)c1nc(C#N)ncc1Br` has an IC50 (Plasmodium falciparum) of 17 nM, an IC50 [1] of under 0.5 nM and an IC50 [2] of 5 nM.

Compound `CC(C)CN(NC(=O)Cc1ccc(OCCN2CCOCC2)cc1)c1nc(C#N)ncc1Br` has an IC50 (Plasmodium falciparum) of 65 nM, an IC50 [1] of 0.7 nM and an IC50 [2] of 5 nM.

In the case of `CC(C)CN(NC(=O)Cc1ccc(OCCN2CCOCC2)cc1)c1nc(C#N)ncc1Cl`, the IC50 (Plasmodium falciparum) is reported as 403 nM, the IC50 [1] is reported as 1 nM and the IC50 [2] is reported as 8 nM.

In the case of `CC(C)CN(NC(=O)Cc1ccc(CN2CCN(C)CC2)cc1)c1nc(C#N)ncc1Br`, the IC50 (Plasmodium falciparum) is reported as 28 nM, the IC50 [1] is reported as 0.8 nM and the IC50 [2] is reported as 5 nM.

`CC(C)CN(NC(=O)Cc1ccc(CN2CCN(C)CC2)cc1)c1nc(C#N)ncc1Cl` gave an IC50 (Plasmodium falciparum) of 43 nM, an IC50 [1] of 0.7 nM and an IC50 [2] of 5 nM.

`CCCN1CCN(Cc2ccc(CC(=O)NN(CC(C)C)c3nc(C#N)ncc3Br)cc2)CC1` gave an IC50 (Plasmodium falciparum) of 18 nM, an IC50 [1] of 0.2 nM and an IC50 [2] of 3 nM.

Work on `CCCN1CCN(Cc2ccc(CC(=O)NN(CC(C)C)c3nc(C#N)ncc3Cl)cc2)CC1` yielded an IC50 (Plasmodium falciparum) of 41 nM, an IC50 [1] of 0.7 nM and an IC50 [2] of 6 nM.

`CC(C)CN(NC(=O)C(C)(C)c1ccc(OCCN2CCOCC2)cc1)c1nc(C#N)ncc1Br` gave an IC50 (Plasmodium falciparum) of 802 nM, an IC50 [1] of 3 nM and an IC50 [2] of 13 nM.

Work on `CC(C)CN(NC(=O)C(C)(C)c1ccc(OCCN2CCOCC2)cc1)c1nc(C#N)ncc1Cl` yielded an IC50 (Plasmodium falciparum) of 806 nM, an IC50 [1] of 4 nM and an IC50 [2] of 18 nM.

With `CC(C)CN(NC(=O)C(C)(C)c1ccc(CN2CCN(C)CC2)cc1)c1nc(C#N)ncc1Br` the IC50 (Plasmodium falciparum) was 236 nM, the IC50 [1] was 3 nM and the IC50 [2] was 21 nM.

With `CC(C)CN(NC(=O)C(C)(C)c1ccc(CN2CCN(C)CC2)cc1)c1nc(C#N)ncc1Cl` the IC50 (Plasmodium falciparum) was 253 nM, the IC50 [1] was 5 nM and the IC50 [2] was 46 nM.

With `CC(C)CN(c1nc(C#N)ncc1Br)N(CCCN1CCN(C)CC1)C(=O)Cc1ccccc1` the IC50 (Plasmodium falciparum) was 214 nM, the IC50 [1] was 6 nM and the IC50 [2] was 27 nM.

`CC(C)CN(c1nc(C#N)ncc1Cl)N(CCCN1CCN(C)CC1)C(=O)Cc1ccccc1` gave an IC50 (Plasmodium falciparum) of 108 nM, an IC50 [1] of 11 nM and an IC50 [2] of 78 nM.

Compound `CC(C)CN(c1nc(C#N)ncc1Br)N(CCCN1CCN(C)CC1)C(=O)c1ccccc1` has an IC50 (Plasmodium falciparum) of 166 nM, an IC50 [1] of 7 nM and an IC50 [2] of 78 nM.

In the case of `CC(C)CN(c1nc(C#N)ncc1Br)N(CCCN1CCN(C)CC1)C(=O)c1ccc(F)cc1`, the IC50 (Plasmodium falciparum) is reported as 346 nM, the IC50 [1] is reported as 9 nM and the IC50 [2] is reported as 105 nM.

With `C[C@H]1CCC[C@H]1N(NC(=O)c1ccc(CN2CCN(C)CC2)cc1)c1nc(C#N)ncc1Br` (relative stereo) the IC50 (Plasmodium falciparum) was 82 nM, the IC50 [1] was 2 nM and the IC50 [2] was 41 nM.
